From PMC3163381 (Biochemistry, 2011)

Experiments:
[1] = Surface tension measurements at the air-water interface; format: physicochemical; conditions: for surface activity at the air-water interface: result in words
[2] = Pressure-area isotherms of lipid monolayers with the substance in the subphase; format: physicochemical, Escherichia coli; conditions: for increase in the lipid molecular area: 1 mM in subphase, at 35 mN/m (monolayer-bilayer equivalence pressure)
[3] = Stability of AI-1 in water and phosphate buffer; format: physicochemical
How it was run: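 Test compound was held in deionized water and in phosphate buffer at pH 7.4, and followed over several days. Half-life was determined in the buffer.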

[4] = system: MscS; experiment: Patch-clamp of MscS in giant spheroplast patches, activation midpoint; format: biochemical, E. coli
How it was run: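 Giant spheroplasts from cephalexin-treated E. coli MJF 465 (mscS/mscK/mscL) expressing WT MscS. Excised inside-out patches in symmetrical 200mM KCl, 45mM MgCl2, 5mM CaCl2, 5mM HEPES (pH 7.4, KOH); bath had 400mM sucrose added. Test compound was perfused into the bath (cytoplasmic side). p0.5 was taken from 1 s pressure ramps, first within 1 min, then tracked over time, and normalized to pre-addition control.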

[5] = Solubility and stock solution observations in aqueous solution; conditions: result in words

Compound | Γ, surface excess ([1]; Gibbs isotherm fit, 100 mM KCl, 5 mM HEPES pH 7.4) | AS, molecular area at the surface ([1]; air-water interface, from Gibbs isotherm fit) | decrease of surface tension of the solution ([1]; at 1–5 mM, aqueous buffer pH 7.4) | log Kmemb, membrane partitioning coefficient ([1]; calculated from AS and KAW according to Suomalainen) | KAW, propensity toward air-water interface ([1]; extrapolated Gibbs isotherm fit, pH 7.4) | lateral pressure increase in monolayers ([2]; at lipid area of 68–70 Å^2, Fig. 4A) | stability in pure water ([3]; deionized water, result in words) | half-life ([3]; phosphate buffer at pH 7.4) | shift of MscS p0.5 toward higher tension ([4]; 1 mM AI-1 from cytoplasmic side, relative to untreated control) | surface activity at the air-water interface [1] | increase in the lipid molecular area [2] | effect on the activation midpoint of MscS ([4]; up to 1 mM in the bath, result in words, listed as AI-2) | level at which p0.5 stabilizes above the control ([4]; 2.5 mM indole, after return) | transient shift of MscS activation curve towards higher tension ([4]; 2.5 mM indole, cytoplasmic side, naive patch) | solubility in aqueous solution [5]
CCCCCCCC(=O)CC(=O)N[C@H]1CCOC1=O [AI-1, N-(3-Oxodecanoyl)-L-homoserine lactone] | 3.4*10^−6 mol/m^2 | 49 Å^2 | ~ 17 mN/m | 1.94 | 5600 M⁻¹ | ~ 5 mN/m | stable in pure water in the course of several days | 130 h | ≤ 23% | – | – | – | – | – | –
CC(=O)C(=O)C(O)CO (centres unmarked) [AI-2 (Methyl), 4,5-dihydroxy-2,3-pentanedione] | – | – | – | – | – | – | – | – | – | did not show any appreciable surface activity | 2% | no detectable shifts | – | – | –
c1ccc2[nH]ccc2c1 [Indole] | – | – | – | – | – | – | – | – | – | did not show any appreciable surface activity | 5% | – | ~ 4% | ~ 20% | limited solubility
